Results published in ChEMBL document CHEMBL2062509, “Synthesis of benzo-annulated tryptanthrins and their biological properties” (Bioorg Med Chem, 2012).
In brackets after ≈: the same amount, converted by molar mass.

Tests used:
T47D = assay: Cytotoxicity against human T47D cells after 72 hrs by MTT assay; assay type: functional, cell-based
DU-145 = assay: Cytotoxicity against human DU145 cells after 72 hrs by MTT assay; assay type: functional, cell-based; conditions: DU-145, 72 h
HCT-15 = assay: Cytotoxicity against human HCT15 cells after 72 hrs by MTT assay; assay type: functional, cell-based; conditions: HCT-15, 72 h
[1] = biological target: T1, Polyunsaturated fatty acid 5-lipoxygenase (Homo sapiens, UniProt P09917); assay: Inhibition of 5-lipoxygenase
T1 sequence (P09917 whole entry): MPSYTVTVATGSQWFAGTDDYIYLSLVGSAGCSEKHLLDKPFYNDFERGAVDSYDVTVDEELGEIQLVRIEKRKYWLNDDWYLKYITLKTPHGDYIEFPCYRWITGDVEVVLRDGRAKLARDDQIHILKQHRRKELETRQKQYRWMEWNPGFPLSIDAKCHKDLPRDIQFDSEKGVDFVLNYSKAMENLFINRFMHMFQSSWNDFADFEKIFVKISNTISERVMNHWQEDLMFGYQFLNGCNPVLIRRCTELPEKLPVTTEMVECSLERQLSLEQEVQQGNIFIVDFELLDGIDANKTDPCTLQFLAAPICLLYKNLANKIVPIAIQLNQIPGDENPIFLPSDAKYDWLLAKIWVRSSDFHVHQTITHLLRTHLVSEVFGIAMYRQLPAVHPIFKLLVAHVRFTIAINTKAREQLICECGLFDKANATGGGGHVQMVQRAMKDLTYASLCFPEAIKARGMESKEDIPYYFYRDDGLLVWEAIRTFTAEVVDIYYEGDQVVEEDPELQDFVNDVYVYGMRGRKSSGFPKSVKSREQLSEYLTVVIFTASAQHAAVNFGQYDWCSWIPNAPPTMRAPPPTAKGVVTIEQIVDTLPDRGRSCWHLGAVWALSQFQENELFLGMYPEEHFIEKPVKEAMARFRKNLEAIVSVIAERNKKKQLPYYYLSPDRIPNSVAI

[2] = system: Mycobacterium tuberculosis; assay: Antituberculosis activity against Mycobacterium tuberculosis; assay type: functional
HEK293 = assay: Cytotoxicity against human HEK293 cells after 72 hrs by MTT assay; assay type: cell-based; conditions: HEK293, 72 h
[3] = biological target: DNA topoisomerase 2-alpha (Homo sapiens) (UniProt P11388); assay: Inhibition of human DNA topoisomerase 2alpha-mediated relaxation of supercoiled pBR322 DNA at 100 uM after 30 mins by agarose gel electrophoretic analysis
Outline: (§1)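 Human topo IIα (0.2 units) and 100 ng supercoiled pBR322, 30 min at 37 °C with or without compound in 10 mM Tris-HCl pH 7.9, 50 mM NaCl, 5 mM MgCl2, 1 mM EDTA, 1 mM ATP, 15 µg/mL BSA. Quenched with 7 mM EDTA. Resolved on 1% agarose in TAE (25 V, 4 h), ethidium-stained, supercoiled DNA quantified under UV.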

Bos taurus [4] = species: Bos taurus; assay: Inhibition of calf thymus DNA topoisomerase 1-mediated relaxation of supercoiled pBR322 DNA at 100 uM after 30 mins by agarose gel electrophoresis analysis
Bos taurus [5] = species: Bos taurus; assay: Inhibition of calf thymus DNA topoisomerase 1-mediated relaxation of supercoiled pBR322 DNA at 20 uM after 30 mins by agarose gel electrophoresis analysis
HT-1376 = assay: Cytotoxicity against human HT-1376 cells; assay type: functional
[6] = biological target: DNA topoisomerase 2-alpha (Homo sapiens) (UniProt P11388); assay: Inhibition of human DNA topoisomerase 2alpha-mediated relaxation of supercoiled pBR322 DNA at 20 uM after 30 mins by agarose gel electrophoretic analysis; outline: as §1

DNA topoisomerase 2-alpha (Homo sapiens), sequence (P11388 whole entry): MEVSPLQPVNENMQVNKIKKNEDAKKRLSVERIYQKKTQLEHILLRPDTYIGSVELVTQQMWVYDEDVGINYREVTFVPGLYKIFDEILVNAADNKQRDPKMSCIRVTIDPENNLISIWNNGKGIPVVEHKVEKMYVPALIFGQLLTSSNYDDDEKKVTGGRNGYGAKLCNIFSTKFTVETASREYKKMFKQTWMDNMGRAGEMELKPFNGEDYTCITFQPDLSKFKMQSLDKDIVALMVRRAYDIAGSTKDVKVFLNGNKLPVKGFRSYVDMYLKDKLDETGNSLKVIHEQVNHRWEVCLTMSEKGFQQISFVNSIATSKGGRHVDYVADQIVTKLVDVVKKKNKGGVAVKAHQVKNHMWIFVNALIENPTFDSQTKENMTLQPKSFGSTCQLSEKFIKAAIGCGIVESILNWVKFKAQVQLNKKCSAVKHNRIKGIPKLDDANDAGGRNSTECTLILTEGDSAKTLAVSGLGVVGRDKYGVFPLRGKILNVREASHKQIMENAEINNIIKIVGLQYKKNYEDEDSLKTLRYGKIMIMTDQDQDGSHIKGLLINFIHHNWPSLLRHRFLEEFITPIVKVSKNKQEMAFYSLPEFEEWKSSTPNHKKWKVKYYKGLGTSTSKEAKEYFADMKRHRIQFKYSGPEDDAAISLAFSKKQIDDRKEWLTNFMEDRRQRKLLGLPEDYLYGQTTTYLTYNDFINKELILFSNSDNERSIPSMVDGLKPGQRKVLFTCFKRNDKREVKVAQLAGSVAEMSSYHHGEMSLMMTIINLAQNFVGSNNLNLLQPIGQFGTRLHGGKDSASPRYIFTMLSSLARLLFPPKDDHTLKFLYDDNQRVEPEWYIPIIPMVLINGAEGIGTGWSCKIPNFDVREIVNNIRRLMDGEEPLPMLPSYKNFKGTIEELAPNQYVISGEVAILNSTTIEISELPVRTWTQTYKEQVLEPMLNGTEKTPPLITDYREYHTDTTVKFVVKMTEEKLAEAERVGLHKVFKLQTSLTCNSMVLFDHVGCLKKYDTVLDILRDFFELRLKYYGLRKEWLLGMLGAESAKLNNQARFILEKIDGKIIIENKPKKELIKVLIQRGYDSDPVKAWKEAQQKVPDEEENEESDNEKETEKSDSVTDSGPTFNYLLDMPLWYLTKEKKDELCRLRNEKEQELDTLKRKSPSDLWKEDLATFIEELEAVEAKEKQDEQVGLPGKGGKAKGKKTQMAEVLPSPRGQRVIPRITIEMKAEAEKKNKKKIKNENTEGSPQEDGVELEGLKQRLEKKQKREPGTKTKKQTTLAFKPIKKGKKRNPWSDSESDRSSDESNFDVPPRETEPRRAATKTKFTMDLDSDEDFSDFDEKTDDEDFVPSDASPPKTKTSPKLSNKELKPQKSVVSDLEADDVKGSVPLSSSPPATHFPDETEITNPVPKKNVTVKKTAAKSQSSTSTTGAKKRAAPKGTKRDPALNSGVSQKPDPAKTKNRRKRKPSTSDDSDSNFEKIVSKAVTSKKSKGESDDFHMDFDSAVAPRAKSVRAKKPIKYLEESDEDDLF

Row | SMILES | IC50 (T47D) | IC50 (DU-145) | IC50 (HCT-15) | IC50 [1] | MIC [2] | IC50 (HEK293) | inhibition [3] | inhibition (Bos taurus [4]) | inhibition (Bos taurus [5]) | Activity (HT-1376) | inhibition [6]
1 | O=C1c2ccccc2-n2c1nc1ccccc1c2=O [TRYPTANTHRIN] | 14.3 µM | 6.22 µM | 8.49 µM | 0.15 µM | 10 µg/mL (≈ 40.3 µM) | 4.11 µM | 4.54% | 68.4% | 4.09% | 10 µM | 
2 | O=C1c2ccc3ccccc3c2-n2c1nc1ccccc1c2=O | 22.8 µM | 21.4 µM | 12.6 µM |  |  | 22.1 µM | 14% | 53.4% | 4.1% |  | 
3 | O=C1c2cc3ccccc3cc2-n2c1nc1ccccc1c2=O | 21.5 µM | 17.8 µM | 6.15 µM |  |  | 10.7 µM | 75.9% | 69.6% | 5.4% |  | 5.95%
4 | CC[C@@]1(O)C(=O)OCc2c1cc1n(c2=O)Cc2cc3ccccc3nc2-1 [CAMPTOTHECIN] | 9.17 µM | 9.29 µM | 9.92 µM |  |  | 7.94 µM |  | 63.1% | 26.3% |  | 
5 | COc1cccc2c1C(=O)c1c(O)c3c(c(O)c1C2=O)C[C@@](O)(C(=O)CO)C[C@@H]3O[C@H]1C[C@H](N)[C@H](O)[C@H](C)O1 [DOXORUBICIN] | 1.82 µM |  | 1.76 µM |  |  | 1 µM |  |  |  |  | 
6 | O=C1c2cc3ccccc3cc2-n2c1nc1cc3ccccc3cc1c2=O | 25.7 µM | 26.1 µM | 26.2 µM |  |  | 2.31 µM | 12.6% | 41.9% | 3.6% |  | 
7 | O=C1c2c(ccc3ccccc23)-n2c1nc1cc3ccccc3cc1c2=O | 25.2 µM | 34 µM | 32.8 µM |  |  | 24.2 µM | 71.3% | 39.1% | 3.8% |  | 5.83%
8 | O=C1c2ccc3ccccc3c2-n2c1nc1cc3ccccc3cc1c2=O | 34.9 µM | 32.3 µM | 24 µM |  |  | 20.3 µM | 53.5% | 84.1% | 3.5% |  | 19.1%
9 | COc1cc([C@@H]2c3cc4c(cc3[C@@H](O[C@@H]3O[C@@H]5CO[C@@H](C)O[C@H]5[C@H](O)[C@H]3O)[C@H]3COC(=O)[C@H]23)OCO4)cc(OC)c1O [ETOPOSIDE] | 1.21 µM | 1.42 µM | 0.28 µM |  |  | 0.41 µM |  |  |  |  | 
10 | O=C1c2ccccc2-n2c1nc1cc3ccccc3cc1c2=O [BENZO[K]TRYPTANTHRIN] | 23.1 µM | 26 µM | 25.8 µM |  |  | 31.5 µM | 16% | 18.8% |  |  | 
11 | O=C1c2c(ccc3ccccc23)-n2c1nc1ccccc1c2=O | 31.3 µM | 27.7 µM | 24.7 µM |  |  | 25.7 µM | 8.13% | 47.8% | 4.9% |  | 
